The text below walks through data of article PMC6287472 (International Journal for Parasitology: Drugs and Drug …, 2018).

Experiment [1] deals with T1, Sm.5HTRL (Schistosoma mansoni, UniProt A0A173FEI8).
T1 sequence (A0A173FEI8 1-547): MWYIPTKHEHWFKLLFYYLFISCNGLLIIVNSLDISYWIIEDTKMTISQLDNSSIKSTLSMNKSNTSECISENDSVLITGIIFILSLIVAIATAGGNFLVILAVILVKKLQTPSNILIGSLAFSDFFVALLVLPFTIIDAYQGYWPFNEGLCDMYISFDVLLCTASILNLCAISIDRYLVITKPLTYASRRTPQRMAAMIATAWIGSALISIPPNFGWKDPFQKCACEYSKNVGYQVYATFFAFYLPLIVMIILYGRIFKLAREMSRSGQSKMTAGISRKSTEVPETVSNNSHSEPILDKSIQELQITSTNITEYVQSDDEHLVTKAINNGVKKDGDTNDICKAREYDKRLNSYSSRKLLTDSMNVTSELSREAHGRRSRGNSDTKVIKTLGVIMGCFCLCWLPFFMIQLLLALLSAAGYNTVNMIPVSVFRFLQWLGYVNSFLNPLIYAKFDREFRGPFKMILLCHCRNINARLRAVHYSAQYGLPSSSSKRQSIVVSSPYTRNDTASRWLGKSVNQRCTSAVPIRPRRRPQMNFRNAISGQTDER
As to the kind of experiment: Sm.5HTRL cAMP luminescence. The format is cell-based. The following applies: for antagonist activity at Sm.5HTRL (in words): inhibition of 5-HT response, test compound up to 50 μM. A digest of the protocol: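 Sm.5HTRL/GloSensor-22F stable HEK-293 cells, 2.5x10^4/well, in HBSS/HEPES (20 mM, pH 7.4), 0.1% BSA, 1 mg/mL D-luciferin. After 1 h at room temperature, IBMX 200 μM was added for 30 min. Test compound was added and read 45 min, then 500 nM serotonin was added and luminescence read another 45 min. IC50 came from concentration-inhibition curves; Ki was estimated by Cheng-Prusoff.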

The test system of experiment [2] is adult S. mansoni. To be noted: previous work; ref Chan et al., 2016c; cited from earlier work.
Experiment [3] has as its target T1, Sm.5HTRL. The following applies: ref Chan et al., cited from earlier work.
Experiment [4] has as its target T1, Sm.5HTRL. Put plainly: Sm.5HTRL cAMP luminescence. The format is cell-based. The following applies: for Emax: read-out: Sm.5HTRL Emax (normalized to 5-HT). An outline of the steps:
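HEK-293 cells stably carrying the GloSensor-22F cAMP reporter and codon-optimised Sm.5HTRL (pcDNA3.1), selected with hygromycin (200 μg/mL) and G418 (400 μg/mL), plated 2.5x10^4 cells/well the day before. Assay buffer was HBSS/HEPES (20 mM, pH 7.4), 0.1% BSA, D-luciferin 1 mg/mL. Cells were equilibrated 1 h at room temperature, then IBMX 200 μM for 30 min. Luminescence was read 45 min after test compound; Emax was taken relative to 5-HT.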

In experiment [5] the test system is human 5-HT7 receptor. The following applies: ref Plassat et al., 1993; cited from earlier work.
Experiment [6] relates to mammalian 5-HT7 receptors. The following applies: cited from earlier work.
Experiment [7] deals with adult S. mansoni. As to the kind of experiment: Adult schistosome mobility assay, agonist. Details: species or system Schistosoma mansoni. To be noted: adult male worms ex vivo; for increase in worm movement: 5 min incubation. A digest of the protocol:
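Adult worms came from female Swiss Webster mice 49 days after infection with NMRI-strain cercariae. They were washed in RPMI 1640 with HEPES 25 mM, 5% heat-inactivated FBS and pen-strep, then cultured overnight at 37 °C/5% CO2. Males (4–5/well, 3 mL) were exposed to test compound for 5 min. Movement was filmed for 1 min at 4 frames/s and quantified by image analysis; mean ± standard error, ≥3 independent experiments.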

The subject of experiment [8] is adult S. mansoni. As to the kind of experiment: Adult schistosome mobility assay, antagonist. Details: species or system Schistosoma mansoni. To be noted: for inhibition of 5-HT evoked movement (in words): concentrations as high as 50 μM, serotonin 200 μM; for concentration inhibiting 5-HT evoked movement: 1 h incubation, then serotonin 200 μM. An outline of the steps: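 Adult worms were recovered 49 days after cercarial infection of female Swiss Webster mice (NMRI strain parasite). They were kept overnight at 37 °C/5% CO2 in RPMI 1640 with HEPES 25 mM, 5% heat-inactivated FBS and pen-strep. Males (4–5/well) were incubated 1 h in test compound, then serotonin 200 μM was added. One-minute videos at 4 frames/s were analysed for movement; mean ± standard error, ≥3 independent experiments.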

In experiment [9] the test system is HEK-293 cells expressing the GloSensor-22F reporter alone. As to the kind of experiment: Counter-screen on parental GloSensor-22F cell line lacking Sm.5HTRL. The format is cell-based. To be noted: agonists at 10 μM. An outline of the steps:
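Counter-screen used HEK-293 cells stably expressing the GloSensor-22F cAMP reporter without Sm.5HTRL, plated 2.5x10^4 cells/well the day before. Assay buffer was HBSS/HEPES (20 mM, pH 7.4), 0.1% BSA, 1 mg/mL D-luciferin. Cells were equilibrated 1 h at room temperature, then IBMX 200 μM added for 30 min. Test compound was added and luminescence read for 45 min.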
In general terms: The purpose of a counterscreen is to sort out artefacts and off-target activity.

Setting [10] is: ref Bard et al., 1993, Shen et al.
The mark [11] stands for this setting: pKi, estimated using the Cheng-Prusoff equation, inhibition of 500 nM 5-HT.

Entries after “also recorded” stand apart in the source; their conditions may differ. Structures can show the parent of a compound that is named as a salt. Where two headings read alike, the source gives them in different places.

For the compound `COc1ccc(C(=O)c2nccc3cc(OC)c(OC)cc23)cc1OC` [Papaveraldine], in [1], the “antagonist activity at Sm.5HTRL (in words)” value (“antagonist activity” below) is reported as “None of these showed any inhibition”. Regarding `COc1ccc2c(c1OC)CN1CCc3cc4c(cc3[C@@H]1C2)OCO4` [Canadine], in experiment [1], the “antagonist activity” value is “loss of activity; also recorded: inactive”. In the case of `COc1cc2c(cc1OC)C1Cc3ccc(OC)c(OC)c3CN1CC2` (stereo not drawn) [D,L Rotundine], the Ki in experiment [1] is 63.1 nM. In addition, the “effect on movement of adult worms (in words)” value in [2] is “inhibited movement of adult worms”. Moreover, the “activity at Sm.5HTRL (in words)” value in experiment [3] (2016c, listed as D/L-rotundine) is reported as “antagonist”; in [3] (2016c, listed as rotundine), “potent antagonists”.

In the case of `c1cc2c(c3c1CC1c4cc5c(cc4CCN1C3)OCO5)OCO2` (stereo not drawn) [Tetrahydrocoptisine], the entries for the “antagonist activity” value in experiment [1] and in experiment [1] (listed as tetrahydrocopsitine) were “loss of activity” and “inactive”, respectively. Turning to `COc1ccc2[nH]cc(CCN)c2c1` [5-methoxytryptamine], the “agonist activity at Sm.5HTRL (in words)” value in experiment [4] (listed as 5-MeOT) is “inactive; also recorded: did not potently activate”. Besides, the “activity at human 5-HT7 receptor (in words)” value in experiment [5] is recorded as “full agonists”. For the same compound, the “activity at mammalian 5-HT7 receptors (in words)” value in experiment [6] (setting [10]) is “potent full agonists”. The “effect on worm movement (in words)” value is “stimulated movement” in [7] and “potently stimulated movement” in [7] (listed as 5-MeOT). `Cc1ccc2[nH]cc(CCN)c2c1` [5-methyltryptamine]: in experiment [4], the “agonist activity at Sm.5HTRL (in words)” value is listed as “partial agonist activity”. In addition, the “effect on worm movement (in words)” value in [7] is on record as “stimulated movement, but only at high concentrations in the hundreds of micromolar”.

`CC1CCN(CC[C@H]2CCCN2S(=O)(=O)c2cccc(O)c2)CC1` [SB-269970]: the “activity at Sm.5HTRL (in words)” value in experiment [3] (2016c) is “inactive”. Turning to `NCCc1c[nH]c2ccc(Br)cc12` [5-Bromotryptamine], the “agonist activity at Sm.5HTRL (in words)” value in experiment [4] is on record as “partial agonist activity”.

Take `COc1cc2c(cc1O)C[C@H]1c3c(cc(O)c(OC)c3-2)CCN1C` [Boldine]: the “antagonist activity” value in experiment [1] was “potent antagonists”. Also, the “activity at Sm.5HTRL (in words)” value in experiment [3] (2016a) is “Sm.5HTRL antagonists”. Turning to `COc1cc2c(cc1OC)-c1cc3ccc(OC)c(OC)c3c[n+]1CC2` [Palmatine], the “inhibition of 5-HT evoked movement (in words)” value in experiment [8] is listed as “no inhibition”. The “antagonist activity” value in [1] is “inactive”. For `COc1ccc(CC2c3cc(OC)c(OC)cc3CCN2C)cc1OC` (stereo not drawn) [Laudanosine], the “antagonist activity” value in experiment [1] is “None of these showed any inhibition”.

As for `CNCCc1c[nH]c2ccccc12` [N-Methyltryptamine], the “agonist activity at Sm.5HTRL (in words)” value in [4] was “inactive”. Regarding `COc1cc2c3c(c1OC)-c1cc4c(cc1CC3N(C)CC2)OCO4` (stereo not drawn) [nantenine], the “antagonist activity” value in experiment [1] is “potent antagonists”. As for `COc1cc2c(cc1OC)[C@H]1Cc3ccc(OC)c(OC)c3CN1CC2` [D-Rotundine], the “inhibition of 5-HT evoked movement (in words)” value in experiment [8] is listed as “no inhibition”. In [1], the “antagonist activity” value was “inactive”. As for `CNCCc1c[nH]c2ccc(O)cc12` [N-methylserotonin], in [4], the EC50 was 154 ± 11 nM and the Emax was 113 ± 28%. For the same compound, in experiment [6] (ref Powell et al., 2008), the “activity at mammalian 5-HT7 receptors (in words)” value was “full agonist”. In experiment [7], the “effect on worm movement (in words)” value is “full agonist” and the “increase in worm movement” value was found to be 252 ± 9%.

Consider `NCCc1c[nH]c2ccccc12` [Tryptamine], for which the “agonist activity at Sm.5HTRL (in words)” value in [4] is recorded as “negligible activity”. On to `COc1ccc(Cc2nccc3cc(OC)c(OC)cc23)cc1OC` [Papaverine], for which the “antagonist activity” value in experiment [1] is reported as “None of these showed any inhibition”. Turning to `COc1cc2c3c(c1O)-c1ccccc1CC3N(C)CC2` (stereo not drawn) [compound 785177], in [8], the “concentration inhibiting 5-HT evoked movement” value was 1 to 10 µM. On to `CCCN1CCc2cccc3c2[C@H]1Cc1ccc2c(c1-3)OCO2` [(-)-MDO-NPA hydrochloride], for which, in experiment [1] (setting [11]), the Ki was 100 nM.

In the case of `CN(C)CCc1c[nH]c2ccc(O)cc12` [Bufotenine], in [4], the half-maximal effective concentration (EC50) amounted to 2400 ± 200 nM and the Emax is 99 ± 34%. Take `COc1cc2c(cc1OC)-c1c(OC)c(OC)cc3c1[C@H](C2)N(C)CC3` [D-glaucine]: the “antagonist activity” value in experiment [1] is “potent antagonists”. Further, the Ki in experiment [1] (setting [11]) was 158 nM. Moreover, the “activity at Sm.5HTRL (in words)” value in experiment [3] (2016a) is reported as “Sm.5HTRL antagonists”. With `COc1cc2c3c(cc4ccccc4c3c1OC)N(C)CC2` [dehydronuciferine], the “antagonist activity” value in experiment [1] was “inactive”. With `CN(C)CCc1c[nH]c2ccccc12` [DMT, N,N-Dimethyltryptamine], in [4], the “agonist activity at Sm.5HTRL (in words)” value is “inactive”. In addition, the “effect on worm movement (in words)” value in [7] was “no effect on worm movement”. Turning to `COc1ccc2[nH]cc(CCN(C)C)c2c1` [5-MeO-DMT, 5-methoxy-N,N-dimethyltryptamine], in [4], the “agonist activity at Sm.5HTRL (in words)” value was “inactive”.

Take `COc1cc2c(cc1OC)CN1CCc3cc(OC)c(OC)cc3[C@@H]1C2` [d-Xylopinine]: the “antagonist activity” value in experiment [1] is listed as “decreased potency”. Also, the “times less potent than rotundine at Sm.5HTRL” value in experiment [1] (relative to rotundine) is approximately 10. For the compound `COc1cc2c3c(c1OC)-c1ccccc1C[C@H]3N(C)CC2` [L-Nuciferine], the “antagonist activity” value in [1] was “potent antagonists”. In addition, the Ki in experiment [1] (setting [11]) was 79.4 nM. Besides, the “activity at Sm.5HTRL (in words)” value in [3] (2016a) is on record as “potent antagonists; also recorded: Sm.5HTRL antagonists”. Regarding `C=CCN(CC=C)CCc1c[nH]c2ccc(OC)cc12` [5-MeO-DALT, N,N-diallyl-5-methoxytryptamine], the “agonist activity at Sm.5HTRL (in words)” value in [4] was “inactive”.

With `COc1cc2cc3c4c(cc(OC)c(OC)c4c2cc1OC)CCN3C` [Dehydroglaucine], the “antagonist activity” value in [1] was “inactive”. Consider `NCCc1c[nH]c2ccc(C(N)=O)cc12` [5-Carboxamidotryptamine], for which the “agonist activity at Sm.5HTRL (in words)” value in experiment [4] (listed as 5-CT) is “inactive”. The “activity at human 5-HT7 receptor (in words)” value in [5] was “full agonists”. In addition, the “activity at mammalian 5-HT7 receptors (in words)” value in experiment [6] (setting [10]) was “potent full agonists”. Moreover, the “effect on worm movement (in words)” value in experiment [7] is recorded as “did not stimulate movement”. On to `COc1cc2c(cc1OC)[C@@H]1Cc3ccc(OC)c(OC)c3CN1CC2` [L-Rotundine], for which the “concentration inhibiting 5-HT evoked movement” value in [8] is not below 1 µM. Also, the “antagonist activity” value in [1] is “active”. In the case of `NCCc1c[nH]c2ccc(O)cc12` [Serotonin], the EC50 in experiment [4] amounted to 94 ± 18 nM. In experiment [9], the “activity in cells expressing the GloSensor-22F reporter alone (in words)” value is reported as “not observed”. In experiment [7], the “increase in worm movement” value is on record as 224 ± 17%.

As usually defined, the Ki is a measure of affinity in units of concentration, obtained from inhibition or displacement. As usually defined, the EC50 is the concentration giving half of the maximal effect. A higher EC50 goes with lower potency in that assay. The Emax is the maximal effect, on the per cent scale that the assay sets.
